# Legend:
# Bos taurus = species: Bos taurus; experiment: Activation of actin-stimulated bovine cardiac myosin S1 fragment ATPase activity in sarcomere at 10 uM after 10 mins by spectrophotometric analysis
# Summary of the method: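 Bovine cardiac S1 myosin with actin thin filament complex at pCa 6.5, in 20 mM Tris HCl pH 7.5, 15 mM KCl, 6 mM MgCl2, 1 mM ATP. Compound at 10 μM, 10 min at room temperature. Stopped with Cytophos reagent; liberated phosphate read at 650 nm. % activity calculated relative to DMSO negative control, blank-corrected.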
# Rattus norvegicus [1] = experiment: Positive inotropic activity in Sprague-Dawley rat heart assessed as ejection fraction at 2 to 16 ug/kg/min for 3 mins by echocardiographic analysis; format: functional
# Summary of the method: (§1)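 Seven-week-old male Sprague-Dawley rats under 1.5 % isoflurane via nosecone. Drug given through a right internal jugular vein central line. Left ventricular fractional shortening and ejection fraction measured by echocardiography with and without sample, expressed as % increase.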
# Rattus norvegicus [2] = experiment: Positive inotropic activity in Sprague-Dawley rat heart assessed as left ventricle fractional shortening at 2 to 16 ug/kg/min for 3 mins by echocardiographic analysis; format: functional; summary of the method: as §1
# Oryctolagus cuniculus = species: Oryctolagus cuniculus; experiment: Activation of actin-stimulated rabbit psoas skeletal muscle myosin S1 fragment ATPase activity at 100 uM after 10 mins by spectrophotometric analysis
# Summary of the method: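 Rabbit skeletal S1 myosin with actin thin filament complex at pCa 6.5, in 20 mM Tris HCl pH 7.5, 15 mM KCl, 6 mM MgCl2, 1 mM ATP. Compound at single 100 uM dose, 10 min at room temperature. Cytophos stop; phosphate read at 650 nm. % activity versus blank-corrected DMSO control.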
# Gallus gallus = species: Gallus gallus; experiment: Activation of actin-stimulated chicken gizzard smooth muscle myosin S1 fragment ATPase activity at 100 uM after 10 mins by spectrophotometric analysis
# Summary of the method: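 Chicken gizzard smooth muscle S1 myosin with actin plus tropomyosin at pCa 6.5, in 20 mM Tris HCl pH 7.5, 15 mM KCl, 6 mM MgCl2, 1 mM ATP. Compound at single 100 uM dose, 10 min at room temperature. Cytophos stop; phosphate read at 650 nm. % activity versus blank-corrected DMSO control.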
# [3] = Solubility of the compound in water; format: physicochemical; details: buffer
# Summary of the method: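 Final solution concentration measured by HPLC against three standards of known concentration.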
# [4] = Stability of the compound after 3 months by TLC analysis; format: physicochemical; details: 2191.5 h
# Rattus norvegicus [5] = experiment: Effect on hemodynamic parameters in Sprague-Dawley rat heart assessed as dPdT min at 4 ug/kg/min (reference value: -5462 to -4898 mmHg/s); format: functional
# Rattus norvegicus [6] = experiment: Positive inotropic activity in Sprague-Dawley rat heart assessed as left ventricular posterior wall thickness end systole at 4 ug/kg/min for 3 mins by echocardiographic analysis (reference value: 2.07 to 2.46 mm); format: functional
# Summary of the method: (§2)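 Male Sprague-Dawley rats, seven weeks old, anaesthetised with 1.5 % isoflurane given by nosecone. Compound infused through the right internal jugular vein, used as a central venous line. Left ventricular dimensions measured by echocardiography.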
# Rattus norvegicus [7] = experiment: Effect on hemodynamic parameters in Sprague-Dawley rat heart assessed as dPdT min at 8 ug/kg/min (reference value: -5462 to -4611 mmHg/s); format: functional
# Rattus norvegicus [8] = experiment: Positive inotropic activity in Sprague-Dawley rat heart assessed as left ventricular internal diameter end diastole at 8 ug/kg/min for 3 mins by echocardiographic analysis (reference value: 5.66 to 7.80 mm); format: functional; summary of the method: as §2
# Rattus norvegicus [9] = experiment: Positive inotropic activity in Sprague-Dawley rat heart assessed as left ventricular internal diameter end diastole at 4 ug/kg/min for 3 mins by echocardiographic analysis (reference value: 5.66 to 7.80 mm); format: functional; summary of the method: as §2
# Rattus norvegicus [10] = experiment: Effect on hemodynamic parameters in Sprague-Dawley rat heart assessed as heart rate at 4 ug/kg/min (reference value: 260 to 322 bpm); format: functional
# Rattus norvegicus [11] = experiment: Positive inotropic activity in Sprague-Dawley rat heart assessed as fractional shortening at 8 ug/kg/min for 3 mins by echocardiographic analysis (reference value: 38.60 to 55.81%); format: functional; summary of the method: as §1
# Rattus norvegicus [12] = experiment: Positive inotropic activity in Sprague-Dawley rat heart assessed as fractional shortening at 16 ug/kg/min for 3 mins by echocardiographic analysis (reference value: 38.60 to 55.81%); format: functional; summary of the method: as §1
# Rattus norvegicus [13] = experiment: Effect on hemodynamic parameters in Sprague-Dawley rat heart assessed as dPdT max at 8 ug/kg/min (reference value: 4162 to 5214 mmHg/s); format: functional
# Rattus norvegicus [14] = experiment: Effect on hemodynamic parameters in Sprague-Dawley rat heart assessed as end-systolic pressure at 8 ug/kg/min (reference value: 87.48 to 97.85 mmHg); format: functional
# Rattus norvegicus [15] = experiment: Positive inotropic activity in Sprague-Dawley rat heart assessed as ejection fraction at 16 ug/kg/min for 3 mins by echocardiographic analysis (reference value: 67.16 to 85.81%); format: functional; summary of the method: as §1
# Rattus norvegicus [16] = experiment: Effect on hemodynamic parameters in Sprague-Dawley rat heart assessed as heart rate at 8 ug/kg/min (reference value: 260 to 322 bpm); format: functional
# Rattus norvegicus [17] = experiment: Positive inotropic activity in Sprague-Dawley rat heart assessed as left ventricular posterior wall thickness end diastole at 4 ug/kg/min for 3 mins by echocardiographic analysis (reference value: 0.88 to 1.54 mm); format: functional; summary of the method: as §2
# Rattus norvegicus [18] = experiment: Effect on hemodynamic parameters in Sprague-Dawley rat heart assessed as end-diastolic pressure at 4 ug/kg/min (reference value: 7.68 to 9.83 mmHg); format: functional
# Rattus norvegicus [19] = experiment: Positive inotropic activity in Sprague-Dawley rat heart assessed as heart rate at 4 ug/kg/min for 3 mins by echocardiographic analysis (reference value: 281 to 347 bpm); format: functional
# Rattus norvegicus [20] = experiment: Positive inotropic activity in Sprague-Dawley rat heart assessed as left ventricular posterior wall thickness end diastole at 8 ug/kg/min for 3 mins by echocardiographic analysis (reference value: 0.88 to 1.54 mm); format: functional; summary of the method: as §2
# Rattus norvegicus [21] = experiment: Positive inotropic activity in Sprague-Dawley rat heart assessed as heart rate at 16 ug/kg/min for 3 mins by echocardiographic analysis (reference value: 281 to 347 bpm); format: functional
# Rattus norvegicus [22] = experiment: Positive inotropic activity in Sprague-Dawley rat heart assessed as left ventricular posterior wall thickness end diastole at 16 ug/kg/min for 3 mins by echocardiographic analysis (reference value: 0.88 to 1.54 mm); format: functional; summary of the method: as §2
# Rattus norvegicus [23] = experiment: Positive inotropic activity in Sprague-Dawley rat heart assessed as left ventricular internal diameter end diastole at 16 ug/kg/min for 3 mins by echocardiographic analysis (reference value: 5.66 to 7.80 mm); format: functional
# Rattus norvegicus [24] = experiment: Positive inotropic activity in Sprague-Dawley rat heart assessed as left ventricular posterior wall thickness end systole at 8 ug/kg/min for 3 mins by echocardiographic analysis (reference value: 2.07 to 2.46 mm); format: functional; summary of the method: as §2
# Rattus norvegicus [25] = experiment: Effect on hemodynamic parameters in Sprague-Dawley rat heart assessed as end-systolic pressure at 4 ug/kg/min (reference value: 94.65 to 97.85 mmHg); format: functional
# Rattus norvegicus [26] = experiment: Positive inotropic activity in Sprague-Dawley rat heart assessed as ejection fraction at 8 ug/kg/min for 3 mins by echocardiographic analysis (reference value: 67.16 to 85.81%); format: functional; summary of the method: as §1
# Rattus norvegicus [27] = experiment: Positive inotropic activity in Sprague-Dawley rat heart assessed as fractional shortening at 4 ug/kg/min for 3 mins by echocardiographic analysis (reference value: 38.60 to 55.81%); format: functional; summary of the method: as §1
# Rattus norvegicus [28] = experiment: Positive inotropic activity in Sprague-Dawley rat heart assessed as left ventricular posterior wall thickness end systole at 16 ug/kg/min for 3 mins by echocardiographic analysis (reference value: 2.07 to 2.46 mm); format: functional; summary of the method: as §2
# Rattus norvegicus [29] = experiment: Positive inotropic activity in Sprague-Dawley rat heart assessed as ejection fraction at 4 ug/kg/min for 3 mins by echocardiographic analysis (reference value: 67.16 to 85.81%); format: functional; summary of the method: as §1
# Rattus norvegicus [30] = experiment: Effect on hemodynamic parameters in Sprague-Dawley rat heart assessed as dPdT max at 4 ug/kg/min (reference value: 4985 to 5214 mmHg/s); format: functional
# Rattus norvegicus [31] = experiment: Positive inotropic activity in Sprague-Dawley rat heart assessed as heart rate at 8 ug/kg/min for 3 mins by echocardiographic analysis (reference value: 281 to 347 bpm); format: functional
# Rattus norvegicus [32] = experiment: Effect on hemodynamic parameters in Sprague-Dawley rat heart assessed as end-diastolic pressure at 8 ug/kg/min (reference value: 7.68 to 9.83 mmHg); format: functional
smiles,measurement,setting,value
CN(CCCc1ccccc1)C(=O)N(C)CCc1ccccc1,Activity,Bos taurus,72.4%
same,Activity,Rattus norvegicus [1],3.41%
same,Activity,Rattus norvegicus [2],5.74%
O=C(NCCCC1CCCCC1)NCCC1CCCCC1,Activity,Bos taurus,44.4%
S=C(NCCCc1ccccc1)NCCc1ccccc1,Activity,Bos taurus,10.3%
O=C(NCCCc1ccccc1)Nc1ccccc1,Activity,Bos taurus,46.2%
O=C(NCCCc1ccccc1)NCC1CCOCC1,Activity,Oryctolagus cuniculus,4.4%
same,Activity,Bos taurus,81.4%
same,Activity,Rattus norvegicus [1],13.1%
same,Activity,Rattus norvegicus [2],20.5%
same,Activity,Gallus gallus,5.1%
O=C(NCCCCc1ccccc1)NCCN1CCOCC1,Activity,Bos taurus,42.7%
O=C(NCCCc1ccccc1)NCCc1cccs1,Activity,Bos taurus,29.6%
O=C(NCCCc1ccccc1)NCc1ccco1,Activity,Bos taurus,36.7%
O=C(NCCCC1CCCCC1)NCCc1ccccc1,Activity,Bos taurus,37.9%
O=C(NCCCc1ccccc1)NCc1ccc2[nH]ccc2c1,Activity,Bos taurus,37.2%
O=C(NCCCc1ccccc1)NCCc1ccco1,Activity,Bos taurus,30.6%
O=S(=O)(NCCCc1ccccc1)NCCc1ccccc1,Activity,Bos taurus,32.1%
O=C(NCCCc1ccccc1)NCCN1CCOCC1,Activity,Oryctolagus cuniculus,-5.3%
same,Activity,Bos taurus,44%
same,Activity,Rattus norvegicus [1],15.65%
same,Activity,Rattus norvegicus [2],24.79%
same,Activity,Gallus gallus,3.1%
O=C(NCCCc1ccccc1)N1CCCC(c2ccccc2)C1 (stereo unspecified),Activity,Bos taurus,35.2%
O=C(NCCc1ccccc1)N1CCC(c2ccccc2)CC1,Activity,Bos taurus,46.6%
same,solubility,[3],Insoluble
O=C(NCCCn1ccnc1)NCCc1ccccc1,Activity,Bos taurus,32.6%
Cc1ccc2c(c1)C(=O)[C@]1(O)CCN(c3ccccc3)C1=N2,Activity,Oryctolagus cuniculus,-50.7%
same,Activity,Gallus gallus,-35.7%
O=C(NCCCc1ccccc1)NCCC1CCCCC1,Activity,Bos taurus,61.4%
c1ccc(CCCCNCCCc2ccccc2)cc1,Activity,Bos taurus,11.9%
O=C(COCCc1ccccc1)COCc1ccccc1,Activity,Bos taurus,42.9%
same,Stability,[4],Unstable
c1ccc(CCCCCNCCc2ccccc2)cc1,Activity,Bos taurus,1.6%
CC(CCc1ccc(O)cc1)NCCc1ccc(O)c(O)c1 (stereo unspecified) [DOBUTAMINE],Activity,Rattus norvegicus [5],-4936 mmHg/s
same,Activity,Rattus norvegicus [6],2.93 mm
same,Activity,Rattus norvegicus [7],-4368 mmHg/s
same,Activity,Rattus norvegicus [8],6.93 mm
same,Activity,Rattus norvegicus [9],6.98 mm
same,Activity,Rattus norvegicus [10],270 bpm
same,Activity,Rattus norvegicus [11],75.91%
same,Activity,Rattus norvegicus [12],82.57%
same,Activity,Rattus norvegicus [13],9314 mmHg/s
same,Activity,Rattus norvegicus [14],103.12 mmHg
same,Activity,Rattus norvegicus [15],98.65%
same,Activity,Rattus norvegicus [16],309 bpm
same,Activity,Rattus norvegicus [17],1.06 mm
same,Activity,Rattus norvegicus [18],9.38 mmHg
same,Activity,Rattus norvegicus [19],393 bpm
same,Activity,Rattus norvegicus [20],1.36 mm
same,Activity,Rattus norvegicus [21],421 bpm
same,Activity,Rattus norvegicus [22],1.16 mm
same,Activity,Rattus norvegicus [23],6.68 mm
same,Activity,Rattus norvegicus [24],3.08 mm
same,Activity,Rattus norvegicus [25],96.65 mmHg
same,Activity,Rattus norvegicus [26],96.79%
same,Activity,Rattus norvegicus [27],68.11%
same,Activity,Rattus norvegicus [28],3.59 mm
same,Activity,Rattus norvegicus [29],93.42%
same,Activity,Rattus norvegicus [30],6073 mmHg/s
same,Activity,Rattus norvegicus [31],416 bpm
same,Activity,Rattus norvegicus [32],7.68 mmHg
O=C(NCCCc1ccccc1)NCCc1ccccc1,Activity,Oryctolagus cuniculus,-2.1%
same,Activity,Bos taurus,51.1%
same,Activity,Rattus norvegicus [1],12.15%
same,Activity,Rattus norvegicus [2],18.9%
same,Activity,Gallus gallus,-4.7%
O=C(NCCCc1ccccc1)N1CCCCC1c1ccccc1 (stereo unspecified),Activity,Bos taurus,73%
same,Activity,Rattus norvegicus [1],9.26%
same,Activity,Rattus norvegicus [2],13.32%
O=C(CCCCc1ccccc1)NCCc1ccccc1,Activity,Bos taurus,39.1%
O=C(NCCCc1ccccc1)N1CCCC1c1ccccc1 (stereo unspecified),Activity,Bos taurus,32.4%
O=C(NCCCc1ccccc1)NCc1cccs1,Activity,Bos taurus,47.6%
O=C(NCCCc1ccccc1)NC1Cc2ccccc2C1,Activity,Bos taurus,61.9%
same,solubility,[3],Insoluble
O=C(NCCCc1ccccc1)NCC1CCCCC1,Activity,Bos taurus,60.2%
O=C(NCCc1ccccc1)N1CCN(c2ccccc2)CC1,Activity,Bos taurus,36.6%
O=C(NCCCc1ccccc1)NC1CCCCC1,Activity,Bos taurus,20.3%
O=C(NCCCN1CCOCC1)NCCc1ccccc1,Activity,Bos taurus,32.9%
O=C(NCCCc1ccccc1)NCCCc1ccccc1,Activity,Bos taurus,45.5%
O=C(NCCCc1ccccc1)NCCc1ccccn1,Activity,Bos taurus,30%

# From ChEMBL document CHEMBL4033651, “Exploration of flexible phenylpropylurea scaffold as novel cardiac myosin activators for the treatment of systolic heart failure” (Eur J Med Chem, 2017)
